N-glyco inh: increase of ERlucT glycosylation luciferase signal, primary screen, N-linked glycosylation inhibitor project, D54 ERlucT cells, luminescence, set 2; reporter increase, % at 12.5 µM; D54 ERlucT glycosylation luciferase reporter, 24 h; percent of 100 nM tunicamycin response; 360,000 tested, 0.23% active; AID 588692, 2011;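 active means mean luciferase reporter signal, scaled so untreated is 0 and the glycosylation-blocking control 100, at or above a set limit in every replicate; inconclusive means mean reaches the limit but not every replicate does; inactive means mean below the limit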;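 further: luciferase carries N-glycosylation sites so blocking glycosylation raises the light; 0% = median of neutral control wells and 100% = median of 100 nM tunicamycin wells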
ALR inh: inhibitors of human ALR sulfhydryl oxidase, primary screen, biochemical, H2O2 detection, HRP-luminol luminescence, single point; purified ALR, DTT oxidation; inhibition, % (no concentration beside the values); 290,000 tested, 3.8% active;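 active means mean replicate inhibition above about 79%, with every replicate also reaching it, limit read from the data; inconclusive means only one of the two criteria met; inactive means mean below limit and not every replicate reaching it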
Target sequence (P55789 whole entry, looked up): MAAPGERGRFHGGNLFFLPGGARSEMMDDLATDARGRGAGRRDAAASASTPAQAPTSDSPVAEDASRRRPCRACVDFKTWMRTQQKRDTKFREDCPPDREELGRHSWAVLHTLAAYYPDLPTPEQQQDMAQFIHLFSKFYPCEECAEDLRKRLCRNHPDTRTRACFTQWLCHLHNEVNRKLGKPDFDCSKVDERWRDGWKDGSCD
T cell HTS: modulators of CD8 T cell-vesicle binding, primary screen, mouse 2C CD8+ T cells, flow cytometry; 2C CD8+ T cell-vesicle binding; hits give low values; response (vesicle binding), % at 7 µM; 330,000 tested, 0.068% active;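 active means response, share of CD8 T cells binding vesicles, and their 90th percentile fluorescence all below set limits, cut at about 80% in these data, passing the limit was not always enough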;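 further: values below 100% mean blocked vesicle binding to the CD8+ T cells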
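Assay system: 2C TCR transgenic mouse naive CD8+ T cells, MACS-purified | Read-out: CD8+ gate FL2 mean fluorescence as % of same-row positive control | Signal: High-throughput flow cytometry with anti-B7-1 and anti-CD8 staining | Timing: Binding step 1.5 h, 37 °C, antibody labelling 20 min, ice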
Active calls of the source: *; i = inactive; ? = inconclusive; · = no result given. Many of the other results were omitted from the sample, so hits are more common in it than they were.

SMILES	N-glyco inh	ALR inh	T cell HTS
CC(=O)Nc1ccc(Nc2nc(-c3sc(NC(C)=O)nc3C)cs2)cc1	-2	34	178
COc1cc2c(cc1OC)CN(C(=O)c1cc(S(=O)(=O)N3CCOCC3)c(Cl)cc1Cl)CC2	-2	-3	124
CC(C)(C)c1ccc(C(=O)N2CCC(C(=O)c3ccccc3)CC2)cc1	-1	·	223
CCc1nn2c(NCCCO)cc(C)nc2c1-c1ccc(F)cc1	28*	35	93
CCOC(=O)N1CCN(C(=O)Cc2ccc(Cl)cc2)CC1	-4	96*	164
C/C(=N\Nc1ccc([N+](=O)[O-])cc1)c1ccc(N)cc1	-1	98*	497
Cc1cc(C(=O)Nc2ccc(F)c(Cl)c2)on1	0	-9	234
Cc1cccc2c(N=Nc3ccc(S(=O)(=O)Nc4ccc(Cl)cc4)cc3[N+](=O)[O-])c(O)[nH]c12	-1	-2	417
C/C(=N\NC(=O)Cc1ccc(F)cc1)c1ccc(O)cc1	0	99*	410
COc1ccc2cc(/C(C)=N/NC(=O)c3cc(C)oc3C)ccc2c1	2	·	·
CCc1ccc(/C(C)=N\Nc2ccc([N+](=O)[O-])cc2)cc1	-1	1	313
O=C(c1c[nH]c2ccccc12)N1CCOCC1	0	1	·
CSC1=N/C(=C\c2ccc(C)cc2)C(=O)S1	1	·	338
O=C(CSc1c2c(nc3cc(Cl)ccc13)CCCC2)NCc1ccco1	11	·	240
CCN(CC)c1ccc(C(=O)N/N=C(\C)c2cccnc2)cc1	-1	25	317
CCOC(=O)CNc1nnc(SCC(=O)OCC)[nH]c1=O	5	100*	399
O=S(=O)(c1ccc(Br)s1)N1CCN(CCc2ccccc2)CC1	-4	-2	i
CC1CCC/C(=N/Nc2nc3ccccc3s2)C1 (stereo not given)	-5	97*	146
C[C@@H](NC(=O)/C(C#N)=C/c1ccc(O)c(O)c1)c1ccccc1	-4	99*	382
Cc1cc(NS(=O)(=O)c2ccc(NC(=O)COc3c(C)cc(Br)cc3C)cc2)no1	33*	·	326
COc1cc(C2Nc3cccc4cccc(c34)N2)ccc1O	0	-54	428
CCOc1ccc(NC(=O)CN(C)S(=O)(=O)c2cccc3cccnc23)cc1	-3	-10	450
CCn1c(SCC(=O)Nc2ccc(C)cc2)nc2sc3c(c2c1=O)CCN(C)C3	-2	99*	171
NS(=O)(=O)c1ccc(NC(=O)COC(=O)C2CCCCC2)cc1	1	0	654
Cc1oc(-c2ccc(Cl)cc2)nc1CS(=O)CC(=O)NCCN1CCCC1 (stereo not given)	-2	99*	662
SMILES	N-glyco inh	ALR inh	T cell HTS
CCS(=O)(=O)c1ccc(O)c(NC(=O)Nc2ccc(C(C)(C)C)cc2)c1	1	4	302
CCN1C(=O)N(S(=O)(=O)c2ccc(C)cc2)[C@@H](c2ccccc2)C(C(=O)OC)=C1C	-3	0	198
COCCCNC(=O)C(C)N1c2cccc3cccc(c23)S1(=O)=O (stereo not given)	0	-85	884
CC(CC(=O)NC1CCCCC1)S(=O)(=O)c1ccc2c(c1)NC(=O)CO2 (stereo not given)	-4	-2	321
CCn1c(C)nnc1SCC(=O)Nc1ccc(N2CCOCC2)cc1	4	88*	0
O=C(N/N=C/c1ccc(F)cc1)c1sccc1OCc1ccc(F)cc1	?	1	399
CC1CCCCN1C(=O)c1ccc(C(=O)c2ccccc2)cc1 (stereo not given)	1	·	228
CC(=O)c1ccc(-n2ccc(=O)cc2)cc1	4	-6	136
Clc1nc(Cl)nc(-c2cn(-c3ccccc3)c3ccccc23)n1	·	-10	363
Cc1ccccc1S(=O)(=O)Oc1cccc2c(O)cccc12	1	99*	309
COc1ccc(OC)c(C(=O)N2CCCC(Nc3ccc(F)cc3)C2)c1 (stereo not given)	2	94*	202
COc1ccc2c(c1)[C@@H]1[C@H](CO2)[C@H](c2ccccc2)[C@]2(C)C(=O)Nc3ccc(C)cc3C(=O)N12	34*	-12	506

Compound activity as filed in PubChem BioAssay.
